The target in assay [1] is Histone deacetylase 1 (Homo sapiens, UniProt Q13547). The experiment in a line: Inhibition of human HDAC1 in U937 cells by immunoprecipitation assay. The assay is classed as cell-based, U-937.
Assay [2] has as its target Histone deacetylase 4 (Homo sapiens, UniProt P56524). The experiment in a line: Inhibition of human HDAC4 in U937 cells by immunoprecipitation assay. The assay is classed as cell-based, U-937.
The test system of assay [3] is U-937. In words: Induction of granulocytic differentiation in human U937 cells assessed as CD11c expression at 5 uM after 30 hrs. In kind it is functional. In short, it runs like this: (§1)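 U937 cells stimulated 30 h at 5 µM; granulocytic differentiation measured as CD11c expression, reported as percent CD11c-positive/PI-negative cells; SAHA and MS-275 at 5 µM as references.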

Assay [4] relates to U-937. The experiment in a line: Induction of p21 expression in human U937 cells at 5 uM after 24 hrs. The assay is classed as functional, cell-based. The gist of the method: (§2)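 U937 cells exposed at 5 µM for 24 h; induction of p21WAF1/CIP1 assessed alongside histone H3 and α-tubulin acetylation.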
The test system of assay [5] is U-937. The experiment in a line: Cell cycle arrest in human U937 cells assessed as accumulation at G2 phase at 5 uM after 30 hrs. The assay is classed as functional, cell-based. In short, it runs like this:
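U937 human leukemia cells exposed to compound at 5 µM for 30 h; cell-cycle distribution analysed, arrest read as accumulation in S or G2 phase; SAHA and MS-275 at 5 µM as reference drugs.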

Assay [6] has as its system U-937. In words: Induction of histone H4 hyperacetylation in human U937 cells. In kind it is functional, cell-based.
The test system of assay [7] is U-937. In words: Induction of alpha tubulin hyperacetylation in human U937 cells. The assay is classed as functional, cell-based. The gist of the method: (§3)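 U937 cells exposed at 5 µM for 24 h; acetylation of histone H3 and α-tubulin assessed as markers of class I HDAC and HDAC6 inhibition, respectively.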
Assay [8] deals with U-937. The experiment in a line: Induction of p21 expression in human U937 cells. In kind it is functional, cell-based. In short, it runs like this: as §2
Assay [9] deals with U-937. The experiment in a line: Induction of apoptosis in human U937 cells. The assay is classed as functional, cell-based. In short, it runs like this: (§4)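 U937 cells exposed at 5 µM for 30 h; apoptosis quantified by Annexin V/propidium iodide double staining, expressed as percent apoptotic cells; SAHA and MS-275 at 5 µM as references.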
Assay [10] has as its system U-937. The experiment in a line: Induction of granulocytic differentiation in human U937 cells. In kind it is functional, cell-based. The gist of the method: as §1
The subject of assay [11] is U-937. In words: Induction of apoptosis in human U937 cells at 5 uM after 30 hrs. In kind it is functional. The gist of the method:
as §4

The subject of assay [12] is U-937. The experiment in a line: Induction of histone H4 hyperacetylation in human U937 cells at 5 uM. The assay is classed as functional, cell-based.
The test system of assay [13] is U-937. The experiment in a line: Induction of histone H3 hyperacetylation in human U937 cells at 5 uM. In kind it is functional, cell-based. The gist of the method: as §3
Assay [14] deals with U-937. In words: Induction of alpha tubulin hyperacetylation in human U937 cells at 5 uM. In kind it is functional, cell-based. The gist of the method:
as §3

As usually defined, the IC50 is the point on the concentration scale where inhibition reaches its midpoint. The low end stands for greater potency in that assay, the high end for weaker potency in that assay.

SMILES strings stand for the structures. Activity calls are given as the source filed them. The calls are words filed in the database; no cut-off is given here.

Sequence of Histone deacetylase 1 (Q13547 whole entry): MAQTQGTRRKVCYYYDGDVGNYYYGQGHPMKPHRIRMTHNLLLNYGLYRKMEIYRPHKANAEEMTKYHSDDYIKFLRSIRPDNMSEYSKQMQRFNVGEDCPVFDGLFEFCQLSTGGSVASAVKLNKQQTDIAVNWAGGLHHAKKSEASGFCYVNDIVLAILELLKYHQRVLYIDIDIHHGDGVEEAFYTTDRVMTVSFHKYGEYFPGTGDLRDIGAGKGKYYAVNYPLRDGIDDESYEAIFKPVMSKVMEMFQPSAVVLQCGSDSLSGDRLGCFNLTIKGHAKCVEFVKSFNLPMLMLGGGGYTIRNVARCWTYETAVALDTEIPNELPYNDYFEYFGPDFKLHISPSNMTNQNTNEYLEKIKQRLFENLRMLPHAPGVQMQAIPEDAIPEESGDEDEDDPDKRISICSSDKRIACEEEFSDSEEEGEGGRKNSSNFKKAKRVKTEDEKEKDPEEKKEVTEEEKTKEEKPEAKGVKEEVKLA
Sequence of Histone deacetylase 4 (P56524 whole entry): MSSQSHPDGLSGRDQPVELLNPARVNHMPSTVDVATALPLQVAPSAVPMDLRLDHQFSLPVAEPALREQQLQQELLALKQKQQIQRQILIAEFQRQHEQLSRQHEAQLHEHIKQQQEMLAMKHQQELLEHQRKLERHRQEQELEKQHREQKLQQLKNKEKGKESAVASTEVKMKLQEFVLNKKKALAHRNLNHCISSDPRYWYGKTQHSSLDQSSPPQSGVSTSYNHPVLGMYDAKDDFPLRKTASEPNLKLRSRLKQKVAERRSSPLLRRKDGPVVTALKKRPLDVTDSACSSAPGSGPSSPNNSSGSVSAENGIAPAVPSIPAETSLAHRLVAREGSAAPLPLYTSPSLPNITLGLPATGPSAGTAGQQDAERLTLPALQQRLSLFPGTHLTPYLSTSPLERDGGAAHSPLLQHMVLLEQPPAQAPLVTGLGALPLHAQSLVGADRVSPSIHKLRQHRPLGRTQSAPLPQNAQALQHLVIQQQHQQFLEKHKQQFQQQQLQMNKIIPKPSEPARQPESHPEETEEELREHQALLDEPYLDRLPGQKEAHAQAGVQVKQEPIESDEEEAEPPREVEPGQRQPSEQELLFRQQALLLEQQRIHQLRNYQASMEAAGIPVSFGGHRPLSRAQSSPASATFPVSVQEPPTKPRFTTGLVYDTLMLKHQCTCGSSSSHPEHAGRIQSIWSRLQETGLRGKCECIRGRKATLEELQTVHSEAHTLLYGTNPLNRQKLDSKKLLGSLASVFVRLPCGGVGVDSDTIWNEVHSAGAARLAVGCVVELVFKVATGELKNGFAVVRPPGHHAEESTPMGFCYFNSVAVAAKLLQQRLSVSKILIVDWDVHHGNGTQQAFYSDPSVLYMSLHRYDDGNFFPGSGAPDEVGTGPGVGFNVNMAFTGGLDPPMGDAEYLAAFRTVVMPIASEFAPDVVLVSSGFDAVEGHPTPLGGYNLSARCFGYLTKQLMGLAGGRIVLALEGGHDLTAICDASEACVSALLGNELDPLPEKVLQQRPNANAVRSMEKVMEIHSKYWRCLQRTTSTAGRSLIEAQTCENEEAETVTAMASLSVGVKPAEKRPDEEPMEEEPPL

`Nc1ccccc1NC(=O)c1ccc(CSc2nc(-c3ccccc3)cc(=O)[nH]2)cc1`: the IC50 came out at 0.2 µM in assay [1] and 125 µM in assay [2]. Further, the Activity in assay [3] amounted to 47.6%. In addition, the result in assay [4] and in [5] was Active.

With `O=C(CCCCCCC(=O)Nc1ccccc1)NO` [VORINOSTAT], the result in assay [6], in assay [7], in [8], in [9] and in [10] was Active. The Activity in assay [3] was 21.5%; in [11] it was 16.8%.

As to `Nc1ccccc1NC(=O)CCCCCc1nc(-c2ccccc2)cc(=O)[nH]1`, in [4], the outcome was Active. In [11], this molecule gave an Activity of 4.8%.

In the case of `Nc1cccc2cccc(NC(=O)CCCCSc3nc(-c4ccccc4)cc(=O)[nH]3)c12`, the Activity in assay [3] was 30.3%. In addition, in assay [4], the outcome was Active.

Turning to `Nc1ccccc1NC(=O)c1ccc(CNC(=O)OCc2cccnc2)cc1` [ENTINOSTAT], the outcome in assay [6] and in assay [10] was Active. Also, the result in assay [7] and in [9] was inactive. The results for the Activity in assay [3] and in assay [11] were 30.8% and 3.5%, respectively.

Take `Nc1ccccc1NC(=O)CCCCCC(=O)Nc1ccccc1`: the outcome in assay [12] and in assay [13] was Active. Moreover, the outcome in assay [14] was inactive. In addition, the Activity in assay [3] is 18.3%.

For the molecule `Nc1ccccc1NC(=O)CCCCSc1nc(-c2ccccc2)cc(=O)[nH]1`, the result in assay [4] was Active.

Take `O=C(CCCCCC(=O)Nc1ccccc1O)Nc1ccccc1`: in assay [3], the Activity is reported as 36.6%.

On to `Nc1cccc2cccc(NC(=O)CCCCCc3nc(-c4ccc(-c5ccccc5)cc4)cc(=O)[nH]3)c12`, for which, in assay [3], the Activity is given as 67.6%.

For `Nc1ccccc1NC(=O)CCCCCc1nc(-c2ccc(-c3ccccc3)cc2)cc(=O)[nH]1`, the Activity in assay [3] amounted to 45.9%. For the same molecule, the result in assay [4] was Active.

Values taken from ChEMBL document CHEMBL1144847, “Novel uracil-based 2-aminoanilide and 2-aminoanilide-like derivatives: histone deacetylase inhibition and in-cell activities” (Bioorg Med Chem Lett, 2008).
